Values after ≈ are worked out from the molar mass of the structure shown. Active and inactive are the calls of the source. No cut-off for these calls is given here.
Key:
Tetranychus urticae [1] = experiment: Insecticidal activity against glasshouse red spider mite egg; type: functional
Mycobacterium avium [2] = experiment: Antimycobacterial activity against Mycobacterium avium CNCTC My 330/88 after 21 days by micromethod; type: functional; conditions: CNCTC My 330/88, 504 h
Outline: (§1)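 MIC by micromethod in Šula semisynthetic medium. Compounds added as DMSO solutions at 1000, 500, 250, 125, 62, 32, 16, 8, 4 and 2 µmol/L. Incubated at 37 °C and read at 14 and 21 days. MIC taken as the lowest concentration that inhibited mycobacterial growth, expressed in µmol/L. INH run as standard. Strains from CNCTC.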

Mycobacterium kansasii [3] = experiment: Antimycobacterial activity against Mycobacterium kansasii 6509/96 after 14 days by micromethod; type: functional; conditions: 6509/96, 336 h
Outline: (§2)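 Micromethod MIC in Šula semisynthetic medium, with compounds added as DMSO solutions at 1000, 500, 250, 125, 62, 32, 16, 8, 4 and 2 µmol/L. Cultures were incubated at 37 °C, and M. kansasii was read at 7, 14 and 21 days. MIC is the lowest concentration at which mycobacterial growth was inhibited. INH served as standard. Strain 6509/96 was a clinical isolate.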

Mycobacterium kansasii [4] = experiment: Antimycobacterial activity against Mycobacterium kansasii 6509/96 after 21 days by micromethod; type: functional; conditions: 6509/96, 504 h; outline: as §2
Mycobacterium kansasii [5] = experiment: Antimycobacterial activity against Mycobacterium kansasii 6509/96 after 7 days by micromethod; type: functional; conditions: 6509/96, 168 h; outline: as §2
Mycobacterium avium [6] = experiment: Antimycobacterial activity against Mycobacterium avium CNCTC My 330/88 after 14 days by micromethod; type: functional; conditions: CNCTC My 330/88, 336 h; outline: as §1
Tetranychus urticae [7] = experiment: Insecticidal activity against glasshouse red spider mite larvae; type: functional, organism-based
Mycobacterium kansasii [8] = experiment: Antimycobacterial activity against Mycobacterium kansasii CNCTC My 235/80 after 21 days by micromethod; type: functional; conditions: CNCTC My 235/80, 504 h; outline: as §2
[9] = system: Mycobacterium tuberculosis; experiment: Antimycobacterial activity against Mycobacterium tuberculosis CNCTC My 331/88 after 14 days by micromethod; type: functional; conditions: CNCTC My 331/88, 336 h; outline: as §1
Mycobacterium kansasii [10] = experiment: Antimycobacterial activity against Mycobacterium kansasii CNCTC My 235/80 after 14 days by micromethod; type: functional; conditions: CNCTC My 235/80, 336 h; outline: as §2
[11] = system: Mycobacterium tuberculosis; experiment: Antimycobacterial activity against Mycobacterium tuberculosis CNCTC My 331/88 after 21 days by micromethod; type: functional; conditions: CNCTC My 331/88, 504 h; outline: as §1
Mycobacterium kansasii [12] = experiment: Antimycobacterial activity against Mycobacterium kansasii CNCTC My 235/80 after 7 days by micromethod; type: functional; conditions: CNCTC My 235/80, 168 h; outline: as §2
K562 = experiment: Growth inhibition of human K562 cells; type: functional
Outline: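 K-562 suspension cultures in microplates were exposed to 10 concentrations of compound. Each well was diluted 1:50 in CASYTON and counted with a CASY 1 electronic cell analyzer (150 µm aperture), using the mean of three successive 0.4 mL counts. GI50 is the point where the concentration-response curve of cell counts/mL relative to control crosses the 50% line.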

L929 = experiment: Growth inhibition of mouse L929 cells; type: functional
Outline: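 Antiproliferative assay on adherent L-929 monolayers exposed to 10 concentrations of compound. Cells were fixed with glutaraldehyde, stained with 0.05% methylene blue for 15 min, washed, and the dye eluted with 0.33 N HCl. OD was read at 630 nm, and GI50 is the concentration giving 50% growth inhibition.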

HeLa = experiment: Cytotoxicity against human HeLa cells; type: functional
Outline: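 Adherent HeLa monolayers were incubated with 10 concentrations of compound, then glutaraldehyde-fixed and stained with 0.05% methylene blue for 15 min. After gentle washing, the stain was eluted with 0.33 N HCl and absorbance read at 630 nm. CC50 is the concentration causing 50% cytotoxic (lytic) effect.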

| Structure (SMILES) | Activity (Tetranychus urticae [1]) | MIC (Mycobacterium avium [2]) [µM] | MIC (Mycobacterium kansasii [3]) [µM] | MIC (Mycobacterium kansasii [4]) [µM] | MIC (Mycobacterium kansasii [5]) [µM] | MIC (Mycobacterium avium [6]) [µM] | Activity (Tetranychus urticae [7]) | MIC (Mycobacterium kansasii [8]) [µM] | MIC [9] [µM] | MIC (Mycobacterium kansasii [10]) [µM] | MIC [11] [µM] | MIC (Mycobacterium kansasii [12]) [µM] | GI50 (K562) [µg/mL] | GI50 (L929) [µg/mL] | CC50 (HeLa) [µg/mL] |
| --- | --- | --- | --- | --- | --- | --- | --- | --- | --- | --- | --- | --- | --- | --- | --- |
| Clc1ccc(CSc2nc3ccccc3o2)cc1 | Active | 62 (≈ 17.1 µg/mL) | 62 (≈ 17.1 µg/mL) | 125 (≈ 34.5 µg/mL) | 32 (≈ 8.82 µg/mL) | 62 (≈ 17.1 µg/mL) | Active | 125 (≈ 34.5 µg/mL) | 250 (≈ 68.9 µg/mL) | 62 (≈ 17.1 µg/mL) | > 500 | 32 (≈ 8.82 µg/mL) |  |  |  |
| NC(=S)c1cccc(CSc2nc3ccccc3o2)c1 |  | 62 (≈ 18.6 µg/mL) | 32 (≈ 9.61 µg/mL) | 32 (≈ 9.61 µg/mL) | 8 (≈ 2.4 µg/mL) | 62 (≈ 18.6 µg/mL) |  | 32 (≈ 9.61 µg/mL) | 8 (≈ 2.4 µg/mL) | 32 (≈ 9.61 µg/mL) | 16 (≈ 4.81 µg/mL) | 8 (≈ 2.4 µg/mL) | 5.5 (≈ 18.3 µM) | 17.3 (≈ 57.6 µM) | 21.6 (≈ 71.9 µM) |
| O=[N+]([O-])c1cc(CSc2nc3ccccc3o2)cc([N+](=O)[O-])c1 |  | > 32 | 8 (≈ 2.65 µg/mL) | 8 (≈ 2.65 µg/mL) | 4 (≈ 1.33 µg/mL) | > 16 |  | 4 (≈ 1.33 µg/mL) | 8 (≈ 2.65 µg/mL) | 4 (≈ 1.33 µg/mL) | 8 (≈ 2.65 µg/mL) | 2 (≈ 0.663 µg/mL) | 9.2 (≈ 27.8 µM) | 22.4 (≈ 67.6 µM) | > 50 |
